Laboratory results: ChEMBL document CHEMBL1152644, “Synthesis of isoquinolinone-based tetracycles as poly (ADP-ribose) polymerase-1 (PARP-1) inhibitors” (Bioorg Med Chem, 2009)
Counter-ions that a name gives are not always drawn.

Key:
[1] = target: Poly [ADP-ribose] polymerase 1 (Homo sapiens, UniProt P09874); assay: Inhibition of PARP1
[2] = tested on: DU-145; assay: Cytotoxicity against human DU145 cells at 10 uM by MTT assay; format: functional
[3] = tested on: HCT-116; assay: Induction of etoposide-induced cytotoxicity in human HCT116 cells assessed as potentiation factor, ratio of cytotoxic IC50 for etoposide alone to cytotoxic IC50 etoposide in presence of drug; format: functional
Procedure, shortened: (§1)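 HCT116 cells in RPMI 1640 with 10% FBS at 37 °C under 5% CO2 were seeded at 3 x 10^4 cells/well and grown overnight. On day 2, medium was replaced with graded temozolomide or etoposide, with or without PARP-1 inhibitor at 0.5 µM. On day 4, CCK-8 was added for 4 h and A450 read. IC50 came from four-parameter logistic fits. Potentiation factor = IC50 (agent alone)/IC50 (agent + inhibitor); mean±S.D. of ≥3 independent experiments.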

[4] = tested on: HCT-116; assay: Induction of temozolomide-induced cytotoxicity in human HCT116 cells assessed as potentiation factor, ratio of cytotoxic IC50 for temozolomide alone to cytotoxic IC50 temozolomide in presence of drug; format: functional; procedure, shortened: as §1
[5] = tested on: HCT-116; assay: Cytotoxicity against human HCT116 cells after 2 days; details: HCT-116, 48 h

Chain of Poly [ADP-ribose] polymerase 1 (P09874 whole entry): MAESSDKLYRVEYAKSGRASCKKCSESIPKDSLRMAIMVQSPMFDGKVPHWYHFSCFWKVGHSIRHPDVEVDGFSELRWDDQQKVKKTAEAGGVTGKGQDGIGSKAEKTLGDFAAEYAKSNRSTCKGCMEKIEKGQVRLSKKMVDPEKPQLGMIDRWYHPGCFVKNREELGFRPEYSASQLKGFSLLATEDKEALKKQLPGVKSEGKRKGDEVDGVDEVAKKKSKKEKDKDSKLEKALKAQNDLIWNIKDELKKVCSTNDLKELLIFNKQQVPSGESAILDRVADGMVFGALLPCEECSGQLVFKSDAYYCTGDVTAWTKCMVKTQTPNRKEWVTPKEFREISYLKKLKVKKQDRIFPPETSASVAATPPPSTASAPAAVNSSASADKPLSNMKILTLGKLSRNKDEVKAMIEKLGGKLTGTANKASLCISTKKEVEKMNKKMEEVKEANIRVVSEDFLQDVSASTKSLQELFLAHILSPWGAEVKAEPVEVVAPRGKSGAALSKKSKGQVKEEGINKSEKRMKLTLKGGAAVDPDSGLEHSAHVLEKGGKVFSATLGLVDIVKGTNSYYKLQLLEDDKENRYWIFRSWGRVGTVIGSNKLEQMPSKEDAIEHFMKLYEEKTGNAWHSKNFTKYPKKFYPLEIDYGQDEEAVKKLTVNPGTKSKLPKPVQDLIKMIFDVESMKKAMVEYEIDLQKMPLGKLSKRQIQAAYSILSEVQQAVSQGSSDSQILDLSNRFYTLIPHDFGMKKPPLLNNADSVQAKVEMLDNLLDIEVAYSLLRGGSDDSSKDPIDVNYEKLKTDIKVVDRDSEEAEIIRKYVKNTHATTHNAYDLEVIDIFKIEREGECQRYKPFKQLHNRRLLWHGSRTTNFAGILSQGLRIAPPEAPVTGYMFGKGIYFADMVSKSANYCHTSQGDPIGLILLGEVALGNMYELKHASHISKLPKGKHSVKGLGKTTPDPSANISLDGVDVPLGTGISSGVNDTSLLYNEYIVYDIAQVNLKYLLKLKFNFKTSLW

| SMILES | IC50 [1] | inhibition at 10 µM [2] | PF50 [3] | PF50 [4] | IC50 [5] |
| --- | --- | --- | --- | --- | --- |
| O=C1NCCc2c(OCCCCN3CCCCC3)cccc21 | 10.8 µM |  |  |  |  |
| O=c1[nH]c2c(nc3cc(S(=O)(=O)NCCCN4CCOCC4)ccn32)c2ccccc12 | 0.036 µM |  |  |  |  |
| Cc1cc(C)n2c(c1)nc1c3ccccc3c(=O)[nH]c12 | > 100 µM | 38.5% |  |  |  |
| Cc1ccn2c(n1)nc1c3ccccc3c(=O)[nH]c12 | 0.56 µM | 27.7% | 1.2 | 1.1 |  |
| CC[C@@]1(O)C(=O)OCc2c1cc1n(c2=O)Cc2cc3ccccc3nc2-1 [CAMPTOTHECIN] |  | 69.4% |  |  |  |
| COc1cccc2c1C(=O)c1c(O)c3c(c(O)c1C2=O)C[C@@](O)(C(=O)CO)C[C@@H]3O[C@H]1C[C@H](N)[C@H](O)[C@H](C)O1 [DOXORUBICIN HYDROCHLORIDE] |  | 70.3% |  |  |  |
| COc1cc([C@@H]2c3cc4c(cc3[C@@H](O[C@@H]3O[C@@H]5CO[C@@H](C)O[C@H]5[C@H](O)[C@H]3O)[C@H]3COC(=O)[C@H]23)OCO4)cc(OC)c1O [ETOPOSIDE] |  | 72.1% |  |  | 14.4 µM |
| Cn1nnc2c(C(N)=O)ncn2c1=O [TEMOZOLOMIDE] |  |  |  |  | 4.34 µM |

Now from value to compound, other results behind:

| IC50 [1] | SMILES | inhibition at 10 µM [2] | PF50 [3] | PF50 [4] | IC50 [5] |
| --- | --- | --- | --- | --- | --- |
| 4.27 µM | Cc1ccc2nc3c4ccccc4c(=O)[nH]c3n2c1 | 19.2% |  |  |  |
| 5.87 µM | O=c1[nH]c2c(nc3cc(Cl)ccn32)c2ccccc12 | 11.4% |  |  |  |
| 5.78 µM | O=c1[nH]c2c(nc3ncccn32)c2ccccc12 | 14.2% |  |  |  |
| 4.11 µM | O=c1[nH]c2c(nc3c4ccccc4ccn32)c2ccccc12 | 25.5% |  |  |  |
| 14.8 µM | O=c1[nH]c2c(nc3ccc(Cl)cn32)c2ccccc12 | 0.2% |  |  |  |
| 12.1 µM | O=c1[nH]c2c(nc3ccc(Br)cn32)c2ccccc12 | 6.8% |  |  |  |
| > 100 µM | COc1cc2nc3c4ccccc4c(=O)[nH]c3n2cn1 | 0% |  |  |  |
| > 100 µM | Cc1cccc2nc3c4ccccc4c(=O)[nH]c3n12 | 25.6% |  |  |  |
| 0.85 µM | O=c1[nH]c2c(nc3ccccn32)c2ccccc12 | 7.9% |  |  |  |
| 3.31 µM | Cc1cccn2c1nc1c3ccccc3c(=O)[nH]c12 | 9.1% |  |  |  |
| 0.47 µM | Cc1ccn2c(c1)nc1c3ccccc3c(=O)[nH]c12 | 0% | 1.7 | 1.7 |  |
| 3.23 µM | O=c1[nH]c2c(nc3cnccn32)c2ccccc12 | 18.7% |  |  |  |
